Values after ≈ are worked out from the molar mass of the structure shown.
Assays:
Escherichia coli = assay: Antibacterial activity against Escherichia coli KCTC 1924 after 24 hrs by microtiter ELISA; type: functional; details: KCTC 1924, 24 h
Summary of the method: (§1)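 Two-fold serial broth dilution in Mueller-Hinton broth, final 64-0.25 µg/mL; compounds in DMSO (final ≤0.05%). Mid-log cultures diluted 1000-fold, inoculum 10^5 CFU/mL; oxacillin and norfloxacin as positive controls. After 24 h at 37 °C, growth read at 650 nm on a microtiter ELISA reader; MIC = lowest level giving complete growth inhibition. Run three times.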

Staphylococcus aureus [1] = assay: Antibacterial activity against quinolone-resistant Staphylococcus aureus CCARM 3519 after 24 hrs by microtiter ELISA; type: functional; details: CCARM 3519, 24 h
Summary of the method: (§2)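 Broth microdilution MIC. Bacteria grown to mid-log phase in Mueller-Hinton broth, diluted 1000-fold, and inoculated at 10^5 CFU/mL. Compounds in DMSO (final ≤0.05%) were given as two-fold serial dilutions, final 64-0.25 µg/mL. Plates were incubated 24 h at 37 °C and growth read at 650 nm. MIC is the lowest concentration giving complete growth inhibition. Three independent experiments; oxacillin and norfloxacin served as positive controls.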

Streptococcus mutans = assay: Antibacterial activity against Streptococcus mutans 3289 after 24 hrs by microtiter ELISA; type: functional; details: Streptococcus mutans, 3289, 24 h; summary of the method: as §1
Staphylococcus aureus [2] = assay: Antibacterial activity against methicillin-resistant Staphylococcus aureus CCARM 3167 after 24 hrs by microtiter ELISA; type: functional; details: CCARM 3167, 24 h; summary of the method: as §2
Candida albicans = assay: Antifungal activity against Candida albicans 7535 after 24 hrs by microtiter ELISA; type: functional; details: Candida albicans, 7535, 24 h; summary of the method: as §1
Staphylococcus aureus [3] = assay: Antibacterial activity against methicillin-resistant Staphylococcus aureus CCARM 3506 after 24 hrs by microtiter ELISA; type: functional; details: CCARM 3506, 24 h; summary of the method: as §2
Staphylococcus aureus [4] = assay: Antibacterial activity against quinolone-resistant Staphylococcus aureus CCARM 3505 after 24 hrs by microtiter ELISA; type: functional; details: CCARM 3505, 24 h; summary of the method: as §2
Staphylococcus aureus [5] = assay: Antibacterial activity against Staphylococcus aureus RN4220 after 24 hrs by microtiter ELISA; type: functional; details: RN4220, 24 h; summary of the method: as §2
L02 = assay: Cytotoxicity against human L02 cells assessed as inhibition of cell growth measured after 24 hrs by MTT assay; type: cell-based; details: L02, 24 h
Summary of the method: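 L02 normal human liver cells seeded at 1.8 × 10^4 cells/well in DMEM with 10% FBS and antimycotic. Exposed 24 h at 37 °C, 5% CO2 to 200-1.625 µM, compounds in 10% DMSO. MTT (2.5 mg/mL) added for 4 h, formazan dissolved in DMSO, OD at 570 nm. Untreated cells as negative control; IC50 = 50% growth inhibition; triplicate.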

Staphylococcus aureus [6] = assay: Antibacterial activity against quinolone-resistant Staphylococcus aureus CCARM 3505 by serial dilution method; type: functional; summary of the method: as §2
Staphylococcus aureus [7] = assay: Antibacterial activity against Staphylococcus aureus RN4220 by serial dilution method; type: functional; summary of the method: as §2
[8] = biological target: Dihydrofolate reductase (Homo sapiens) (UniProt P00374); assay: Inhibition of human DHFR at 10 umol/L measured after 1.5 hrs by ELISA relative to control
Chain of Dihydrofolate reductase (Homo sapiens) (P00374 whole entry, looked up): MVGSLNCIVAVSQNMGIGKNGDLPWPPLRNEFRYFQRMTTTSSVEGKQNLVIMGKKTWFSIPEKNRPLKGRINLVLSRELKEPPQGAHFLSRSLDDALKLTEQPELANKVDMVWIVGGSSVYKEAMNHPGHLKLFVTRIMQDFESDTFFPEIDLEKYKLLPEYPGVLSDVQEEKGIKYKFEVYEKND

Staphylococcus aureus [9] = assay: Antibacterial activity against Staphylococcus aureus by serial dilution method; type: functional; summary of the method: as §1

Row | SMILES | MIC (Escherichia coli) | MIC (Staphylococcus aureus [1]) | MIC (Streptococcus mutans) | MIC (Staphylococcus aureus [2]) | MIC (Candida albicans) | MIC (Staphylococcus aureus [3]) | MIC (Staphylococcus aureus [4]) | MIC (Staphylococcus aureus [5]) | IC50 (L02) | MIC (Staphylococcus aureus [6]) | MIC (Staphylococcus aureus [7]) | inhibition [8] | MIC (Staphylococcus aureus [9])
1 | CN(C)C1=NC(c2cn(-c3ccc([N+](=O)[O-])cc3[N+](=O)[O-])nc2-c2ccc(Cl)cc2Cl)N=C(N)N1 (configuration not stated) | 8 µg/mL (≈ 15.4 µM) | 16 µg/mL (≈ 30.9 µM) | 8 µg/mL (≈ 15.4 µM) | 4 µg/mL (≈ 7.72 µM) | 8 µg/mL (≈ 15.4 µM) | 4 µg/mL (≈ 7.72 µM) | 8 µg/mL (≈ 15.4 µM) | 8 µg/mL (≈ 15.4 µM) | > 100 µM |  |  |  | 
2 | CN(C)C1=NC(c2cn(-c3ccc([N+](=O)[O-])cc3)nc2-c2ccc(Cl)cc2Cl)N=C(N)N1 (configuration not stated) | 2 µg/mL (≈ 4.23 µM) | 2 µg/mL (≈ 4.23 µM) | 4 µg/mL (≈ 8.45 µM) | 2 µg/mL (≈ 4.23 µM) | 4 µg/mL (≈ 8.45 µM) | 2 µg/mL (≈ 4.23 µM) | 4 µg/mL (≈ 8.45 µM) | 2 µg/mL (≈ 4.23 µM) | > 100 µM |  |  |  | 
3 | NC1=NC(c2cn(-c3ccc([N+](=O)[O-])cc3)nc2-c2ccc(Cl)cc2Cl)N=C(N2CCOCC2)N1 (configuration not stated) | 4 µg/mL (≈ 7.76 µM) | 4 µg/mL (≈ 7.76 µM) | 8 µg/mL (≈ 15.5 µM) | 2 µg/mL (≈ 3.88 µM) | 4 µg/mL (≈ 7.76 µM) | 2 µg/mL (≈ 3.88 µM) | 4 µg/mL (≈ 7.76 µM) | 2 µg/mL (≈ 3.88 µM) | > 100 µM |  |  |  | 
4 | CN(C)C1=NC(c2cn(-c3ccc([N+](=O)[O-])cc3[N+](=O)[O-])nc2-c2ccccc2)N=C(N)N1 (configuration not stated) | 32 µg/mL (≈ 71.2 µM) | 64 µg/mL (≈ 142 µM) | 64 µg/mL (≈ 142 µM) | 32 µg/mL (≈ 71.2 µM) | 32 µg/mL (≈ 71.2 µM) | 64 µg/mL (≈ 142 µM) | 32 µg/mL (≈ 71.2 µM) | 32 µg/mL (≈ 71.2 µM) |  |  |  |  | 
5 | CN(C)C1=NC(c2cn(-c3ccc([N+](=O)[O-])cc3[N+](=O)[O-])nc2-c2ccc(F)cc2)N=C(N)N1 (configuration not stated) | 32 µg/mL (≈ 68.5 µM) | 64 µg/mL (≈ 137 µM) | 32 µg/mL (≈ 68.5 µM) | 32 µg/mL (≈ 68.5 µM) | 32 µg/mL (≈ 68.5 µM) | 32 µg/mL (≈ 68.5 µM) | 64 µg/mL (≈ 137 µM) | 32 µg/mL (≈ 68.5 µM) |  |  |  |  | 
6 | NC1=NC(c2cn(-c3ccc([N+](=O)[O-])cc3[N+](=O)[O-])nc2-c2ccc(Br)cc2)N=C(N2CCOCC2)N1 (configuration not stated) | 8 µg/mL (≈ 14 µM) | 8 µg/mL (≈ 14 µM) | 16 µg/mL (≈ 28.1 µM) | 8 µg/mL (≈ 14 µM) | 8 µg/mL (≈ 14 µM) | 4 µg/mL (≈ 7.01 µM) | 8 µg/mL (≈ 14 µM) | 8 µg/mL (≈ 14 µM) |  |  |  |  | 
7 | NC1=NC(c2cn(-c3ccccc3)nc2-c2ccc(Br)cc2)N=C(N2CCOCC2)N1 (configuration not stated) | 16 µg/mL (≈ 33.3 µM) | 8 µg/mL (≈ 16.7 µM) | 32 µg/mL (≈ 66.6 µM) | 8 µg/mL (≈ 16.7 µM) | 16 µg/mL (≈ 33.3 µM) | 4 µg/mL (≈ 8.33 µM) | 16 µg/mL (≈ 33.3 µM) | 8 µg/mL (≈ 16.7 µM) |  |  |  |  | 
8 | CN(C)C1=NC(c2cn(-c3ccc([N+](=O)[O-])cc3[N+](=O)[O-])nc2-c2ccccc2[N+](=O)[O-])N=C(N)N1 (configuration not stated) | > 64 µg/mL | > 64 µg/mL | > 64 µg/mL | > 64 µg/mL | > 64 µg/mL | > 64 µg/mL | > 64 µg/mL | > 64 µg/mL |  |  |  |  | 
9 | NC1=NC(c2ccc3cc(OCc4ccc(Cl)cc4Cl)ccc3c2)N=C(N2CCOCC2)N1 (configuration not stated) |  |  |  |  |  |  |  |  |  | 1 µg/mL (≈ 2.06 µM) | 1 µg/mL (≈ 2.06 µM) |  | 
10 | NC1=NC(c2cn(-c3ccc([N+](=O)[O-])cc3[N+](=O)[O-])nc2-c2ccccc2Cl)N=C(N2CCOCC2)N1 (configuration not stated) | 64 µg/mL (≈ 122 µM) | 64 µg/mL (≈ 122 µM) | 64 µg/mL (≈ 122 µM) | 32 µg/mL (≈ 60.8 µM) | 64 µg/mL (≈ 122 µM) | 32 µg/mL (≈ 60.8 µM) | 32 µg/mL (≈ 60.8 µM) | 32 µg/mL (≈ 60.8 µM) |  |  |  |  | 
11 | NC1=NC(c2cn(-c3ccc([N+](=O)[O-])cc3[N+](=O)[O-])nc2-c2ccc(Cl)cc2Cl)N=C(N2CCOCC2)N1 (configuration not stated) | 8 µg/mL (≈ 14.3 µM) | 16 µg/mL (≈ 28.6 µM) | 16 µg/mL (≈ 28.6 µM) | 8 µg/mL (≈ 14.3 µM) | 8 µg/mL (≈ 14.3 µM) | 8 µg/mL (≈ 14.3 µM) | 8 µg/mL (≈ 14.3 µM) | 16 µg/mL (≈ 28.6 µM) |  |  |  |  | 
12 | Cc1ccc(-c2nn(-c3ccccc3)cc2C2N=C(N)NC(N(C)C)=N2)cc1 (configuration not stated) | 32 µg/mL (≈ 85.7 µM) | 64 µg/mL (≈ 171 µM) | 64 µg/mL (≈ 171 µM) | 16 µg/mL (≈ 42.8 µM) | 32 µg/mL (≈ 85.7 µM) | 32 µg/mL (≈ 85.7 µM) | 64 µg/mL (≈ 171 µM) | 32 µg/mL (≈ 85.7 µM) |  |  |  |  | 
13 | NC1=NC(c2cn(-c3ccc([N+](=O)[O-])cc3)nc2-c2ccc(Cl)cc2Cl)N=C(NCCc2ccccc2)N1 (configuration not stated) | 1 µg/mL (≈ 1.82 µM) | 1 µg/mL (≈ 1.82 µM) | 1 µg/mL (≈ 1.82 µM) | 1 µg/mL (≈ 1.82 µM) | 1 µg/mL (≈ 1.82 µM) | 1 µg/mL (≈ 1.82 µM) | 1 µg/mL (≈ 1.82 µM) | 1 µg/mL (≈ 1.82 µM) | 50.5 µM |  |  | 92% | 
14 | O=C(O)CN1C(=O)/C(=C/c2cn(-c3ccc([N+](=O)[O-])cc3[N+](=O)[O-])nc2-c2ccc(Cl)cc2Cl)SC1=S |  |  |  |  |  |  |  |  |  |  |  |  | 16 µg/mL (≈ 27.6 µM)
15 | CN(C)C1=NC(c2cn(-c3ccc([N+](=O)[O-])cc3[N+](=O)[O-])nc2-c2ccccc2Cl)N=C(N)N1 (configuration not stated) | 32 µg/mL (≈ 66.1 µM) | 64 µg/mL (≈ 132 µM) | 64 µg/mL (≈ 132 µM) | 32 µg/mL (≈ 66.1 µM) | 64 µg/mL (≈ 132 µM) | 64 µg/mL (≈ 132 µM) | 32 µg/mL (≈ 66.1 µM) | 32 µg/mL (≈ 66.1 µM) |  |  |  |  | 

From ChEMBL document CHEMBL4316612, “Synthesis of novel dihydrotriazine derivatives bearing 1,3-diaryl pyrazole moieties as potential antibacterial agents” (Bioorg Med Chem Lett, 2019)
